# Data taken from ChEMBL document CHEMBL1125790, “Spiro[fluoreneisothiazolidin]one dioxides: new aldose reductase and L-hexonate dehydrogenase inhibitors” (J Med Chem, 1991).
# Columns and labels:
# [1] = target: Aldo-keto reductase family 1 member A1 (Rattus norvegicus, UniProt P51635); assay: In vitro inhibitory activity against L-Hexonate Dehydrogenase (L-HDH) from rat kidney (RK)
# [2] = target: Aldo-keto reductase family 1 member B1 (Rattus norvegicus, UniProt P07943); assay: In vitro inhibition of Aldose reductase (AR) from rat lens (RL)
# Summary of the method: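 Unfractionated rat lens supernatant (50–100 μg protein) run in the reverse direction: 50 mmol/L potassium phosphate pH 7.5, 12 mmol/L benzyl alcohol, 12 μmol/L oxidized 3-acetylpyridine adenine dinucleotide phosphate, room temperature. Reduced analogue formation followed fluorometrically at 365/480 nm. Same enzyme activity used for all inhibitors. IC50 from linear regression over the linear part of the dose–response curve.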
# [3] = target: Aldo-keto reductase family 1 member B1 (Rattus norvegicus) (UniProt P07943); assay: Selectivity as ratio of IC50 for rat lens and kidney […]
# Aldo-keto reductase family 1 member A1, sequence (P51635 whole entry, looked up): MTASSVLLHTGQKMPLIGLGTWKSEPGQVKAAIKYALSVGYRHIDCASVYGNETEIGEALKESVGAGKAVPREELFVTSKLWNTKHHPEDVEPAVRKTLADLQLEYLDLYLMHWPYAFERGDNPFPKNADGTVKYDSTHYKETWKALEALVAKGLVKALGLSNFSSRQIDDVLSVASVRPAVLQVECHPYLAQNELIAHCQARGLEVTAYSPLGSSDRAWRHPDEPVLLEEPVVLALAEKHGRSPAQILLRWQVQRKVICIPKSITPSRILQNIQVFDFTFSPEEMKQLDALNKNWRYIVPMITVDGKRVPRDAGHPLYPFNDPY
IC50 [1],IC50 [2],Selectivity quotient [3],Structure (SMILES)
0.027 µM,0.018 µM,0.68,O=C1CC2(c3cc(F)ccc3-c3ccc(F)cc32)S(=O)(=O)N1
0.105 µM,0.233 µM,2.22,O=C1CC2(c3ccccc3-c3ccc(Cl)cc32)S(=O)(=O)N1 (centres undefined)
0.005 µM,0.009 µM,1.8,O=C1NC(=O)C2(N1)c1cc(F)ccc1-c1ccc(F)cc12
3.75 µM,6150 µM,1640,O=C1NS(=O)(=O)CC12c1cc(F)ccc1-c1ccc(F)cc12
–,0.002 µM,–,COc1ccc2c(C(=S)N(C)CC(=O)O)cccc2c1C(F)(F)F [TOLRESTAT]
3.51 µM,2370 µM,675,O=C1NS(=O)(=O)CC12c1ccccc1-c1ccc(Cl)cc12 (centres undefined)
1.75 µM,1.9 µM,1.09,O=C1CC2(c3ccccc3-c3ccccc32)S(=O)(=O)N1
0.009 µM,0.005 µM,0.56,O=C1CC2(C(=O)N1)c1cc(F)ccc1-c1ccc(F)cc12
4.5 µM,> 10000 µM,> 2000,O=C1NS(=O)(=O)CC12c1ccccc1-c1ccccc12
0.151 µM,0.169 µM,1.12,O=C1CC2(c3ccccc3-c3ccc(F)cc32)S(=O)(=O)N1 (centres undefined)
2.1 µM,> 10000 µM,> 5000,O=C1NS(=O)(=O)CC12c1ccccc1-c1ccc(F)cc12 (centres undefined)
2.4 µM,0.02 µM,0.008,O=C(O)Cc1nn(Cc2ccc(Br)cc2F)c(=O)c2ccccc12 [PONALRESTAT]
